# From ChEMBL document CHEMBL5149984, “Discovery of HN37 as a Potent and Chemically Stable Antiepileptic Drug Candidate” (J Med Chem, 2021)
# What was measured:
# [1] = target: Potassium voltage-gated channel subfamily KQT member 5 (Homo sapiens) (UniProt Q9NR82); experiment: Agonist activity at human KCNQ5 channel expressed in CHO cells assessed as amplitude change of outward current at 10 uM by patch clamp method; type: cell-based; conditions: filed as agonist
# Method in brief: (§1)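 Whole-cell patch clamp at room temperature on CHO cells (DMEM/F12, 10% FBS) transiently co-transfected with EGFP and hKCNQ1, rKCNQ2, rKCNQ3 A278T, hKCNQ4 or hKCNQ5; KCNQ2/3 at 1:1 cDNA ratio. Pipette solution 145 mM KCl, 5 mM MgATP, pH 7.3; bath 140 mM NaCl, 5 mM KCl, pH 7.4, under perfusion. V1/2 from Boltzmann fits; I/I0 is current amplitude with versus without compound; n = 4−6.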
# CHO = experiment: Agonist activity at rat KCNQ3 A278T mutant expressed in CHO cells assessed as amplitude change of outward current at 10 uM by patch clamp method; type: cell-based; conditions: filed as agonist; method in brief: as §1
# [2] = target: T1, Potassium voltage-gated channel subfamily KQT member 4 (Homo sapiens) (UniProt P56696); experiment: Agonist activity at human KCNQ4 channel expressed in CHO cells assessed as shift of half voltage of maximal activation at 10 uM by patch clamp method; type: cell-based; conditions: filed as agonist; method in brief: as §1
# T1 sequence (whole entry): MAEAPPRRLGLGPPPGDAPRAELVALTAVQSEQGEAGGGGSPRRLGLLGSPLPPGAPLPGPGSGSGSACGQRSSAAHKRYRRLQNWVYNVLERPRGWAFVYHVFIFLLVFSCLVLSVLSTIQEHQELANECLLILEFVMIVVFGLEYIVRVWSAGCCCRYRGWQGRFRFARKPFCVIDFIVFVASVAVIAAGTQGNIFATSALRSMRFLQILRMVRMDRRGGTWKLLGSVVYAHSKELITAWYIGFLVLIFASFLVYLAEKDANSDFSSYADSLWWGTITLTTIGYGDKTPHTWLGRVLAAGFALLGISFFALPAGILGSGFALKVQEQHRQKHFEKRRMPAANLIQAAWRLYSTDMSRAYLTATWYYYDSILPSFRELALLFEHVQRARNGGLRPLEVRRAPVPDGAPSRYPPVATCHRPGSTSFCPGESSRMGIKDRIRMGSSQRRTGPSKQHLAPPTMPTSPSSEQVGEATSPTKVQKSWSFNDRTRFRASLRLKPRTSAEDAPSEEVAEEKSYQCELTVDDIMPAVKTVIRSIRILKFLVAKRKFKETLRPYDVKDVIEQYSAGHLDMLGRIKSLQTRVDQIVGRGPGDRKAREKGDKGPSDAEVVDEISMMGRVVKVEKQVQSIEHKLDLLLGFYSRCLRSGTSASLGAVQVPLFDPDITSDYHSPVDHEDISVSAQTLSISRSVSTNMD
# Cytochrome P450 3A4 = Cytochrome P450 3A4 (Homo sapiens, UniProt P08684); experiment: Time dependent inhibition of human liver microsome CYP3A4 preincubated for 0.5 hrs in presence or absence of NADPH followed by midazolam addition by LC-MS/MS method; type: ADME, microsomes
# Sequence of Cytochrome P450 3A4 (P08684 whole entry): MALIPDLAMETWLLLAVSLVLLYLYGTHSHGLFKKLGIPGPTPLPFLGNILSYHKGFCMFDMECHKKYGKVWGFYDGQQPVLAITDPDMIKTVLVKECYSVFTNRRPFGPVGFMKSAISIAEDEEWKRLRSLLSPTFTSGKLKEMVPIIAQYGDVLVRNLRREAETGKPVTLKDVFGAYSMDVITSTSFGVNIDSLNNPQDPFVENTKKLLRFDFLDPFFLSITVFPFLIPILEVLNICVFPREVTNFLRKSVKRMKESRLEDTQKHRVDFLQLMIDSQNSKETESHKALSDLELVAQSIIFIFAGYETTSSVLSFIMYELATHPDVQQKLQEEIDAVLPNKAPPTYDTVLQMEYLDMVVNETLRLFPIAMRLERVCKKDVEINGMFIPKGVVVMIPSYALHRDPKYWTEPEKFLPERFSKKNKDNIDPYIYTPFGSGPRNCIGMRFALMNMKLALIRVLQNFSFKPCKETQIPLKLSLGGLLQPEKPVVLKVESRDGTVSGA
# Method in brief: (§2)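 Human liver microsomes preincubated 0.5 h with 0.10–50 μM test compound, with or without NADPH, then CYP-specific probe substrate added and incubation continued. Metabolite measured by LC-MS/MS; % activity remaining relative to no-compound control; IC50 fitted by Probit model. For CYP3A4, midazolam 1′-hydroxylation and testosterone 6β-hydroxylation were read separately.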
# [3] = Metabolic stability in rat liver microsomes assessed as half life; type: ADME, Microsome
# Cytochrome P450 2B6 = Cytochrome P450 2B6 (Homo sapiens, UniProt P20813); experiment: Time dependent inhibition of human liver microsome CYP2B6 preincubated for 0.5 hrs in absence of NADPH followed by substrate addition by LC-MS/MS method; type: ADME, microsomes; method in brief: as §2
# Sequence of Cytochrome P450 2B6 (P20813 whole entry): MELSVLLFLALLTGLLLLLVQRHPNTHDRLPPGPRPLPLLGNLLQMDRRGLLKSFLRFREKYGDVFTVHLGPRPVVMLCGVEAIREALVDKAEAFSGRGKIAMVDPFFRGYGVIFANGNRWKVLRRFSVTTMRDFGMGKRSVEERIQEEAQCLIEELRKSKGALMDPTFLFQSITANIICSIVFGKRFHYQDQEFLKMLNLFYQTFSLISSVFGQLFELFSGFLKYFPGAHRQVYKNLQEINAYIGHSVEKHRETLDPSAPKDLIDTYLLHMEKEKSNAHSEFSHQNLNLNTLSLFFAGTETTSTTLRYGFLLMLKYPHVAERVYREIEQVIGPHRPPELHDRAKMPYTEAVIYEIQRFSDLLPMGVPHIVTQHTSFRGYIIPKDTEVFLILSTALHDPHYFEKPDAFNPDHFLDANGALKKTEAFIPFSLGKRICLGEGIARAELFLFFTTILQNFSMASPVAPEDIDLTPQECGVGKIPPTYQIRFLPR
# [4] = target: Potassium voltage-gated channel subfamily KQT member 5 (Homo sapiens) (UniProt Q9NR82); experiment: Agonist activity at human KCNQ5 channel expressed in CHO cells assessed as shift of half voltage of maximal activation at 0.1 uM by patch clamp method; type: cell-based; conditions: filed as agonist; method in brief: as §1
# [5] = Metabolic stability in dog liver microsomes assessed as half life; type: ADME, Canis lupus familiaris, Microsome
# [6] = AUC(0 to t) in Kunming mouse plasma at 2 mg/kg, iv measured upto 24 hrs by LC-MS/MS method; type: ADME, organism-based; parameters: time < 24 hrs, dose 2 mg/kg, route iv
# Method in brief: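 KM male mice (18−24 g), fasted 12 h before and 2 h after dosing. HN37 given orally at 5 mg/kg in 5% DMSO/5% Tween 80/90% saline, or iv at 2 mg/kg after dilution in saline with 1% Tween 80; n = 3 per time point. Blood sampled 0.25–24 h (from 0.083 h after iv); whole brain taken after oral dosing. Plasma and brain extracted with acetonitrile, quantified by LC−MS/MS; AUC0−t by trapezoidal method.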
# [7] = Metabolic stability in human liver microsomes assessed as half life; type: ADME, Microsome
# [8] = Ratio of TD50 for Kunming mouse to ED50 for anticonvulsant activity in Kunming mouse; type: toxicity; conditions: read-out: Ratio TD50/ED50
# Method in brief: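 KM mice given compound orally as a fresh 0.5% CMC-Na suspension (20 mL/kg), tested 1 h later. ED50 from the MES test (protection from hindlimb tonic extension; ear-clip stimulus 160 V). TD50 from the rotarod test as motor impairment. Both from dose–response nonlinear regression with 95% CI.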
# [9] = target: Potassium voltage-gated channel subfamily KQT member 5 (Homo sapiens) (UniProt Q9NR82); experiment: Agonist activity at human KCNQ5 channel expressed in CHO cells assessed as amplitude change of outward current at 0.1 uM by patch clamp method; type: cell-based; conditions: filed as agonist; method in brief: as §1
# [10] = target: Potassium voltage-gated channel subfamily KQT member 2/member 3 (Rattus norvegicus) (UniProt O88943+O88944); experiment: Potency index, ratio of retigabine EC50 to test compound EC50 for agonist activity at rat KCNQ2/3 channel expressed in CHO cells by patch clamp method; type: cell-based
# [11] = Tmax in Sprague-Dawley rat brain at 6 mg/kg, po measured upto 24 hrs by LC-MS/MS method; type: ADME, organism-based
# Method in brief: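 Male SD rats (180–220 g) dosed orally at 2, 6 and 20 mg/kg, handled like the mice: fasting, 5% DMSO/5% Tween 80/saline vehicle, acetonitrile extraction, LC-MS/MS of plasma. In a separate set at 6 mg/kg p.o., blood and brain were sampled together.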
# CYP3A4 = CYP3A4 (Homo sapiens, UniProt P08684); experiment: Ratio of IC50 for human liver microsome CYP3A4 using midazolam as substrate in absence of NADPH to IC50 for human liver microsome CYP3A4 using midazolam as substrate in presence of NADPH; conditions: liver microsomes, probe midazolam, read-out: Ratio IC50
# Sequence of CYP3A4 (P08684 whole entry): as the sequence (P08684 whole entry) above
# Method in brief: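 Human liver microsomes preincubated 0.5 h with 0.10−50 μM compound, with or without NADPH, then CYP-specific probe substrates added (CYP3A4 with midazolam 1′-hydroxylation and with testosterone 6β-hydroxylation). Metabolites quantified by LC−MS/MS; % activity remaining computed against no-compound control. IC50 fitted by Probit model; ratio = IC50(−NADPH)/IC50(+NADPH).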
# Sequence of Potassium voltage-gated channel subfamily KQT member 5 (Homo sapiens) (Q9NR82 whole entry, the tested form may be a part): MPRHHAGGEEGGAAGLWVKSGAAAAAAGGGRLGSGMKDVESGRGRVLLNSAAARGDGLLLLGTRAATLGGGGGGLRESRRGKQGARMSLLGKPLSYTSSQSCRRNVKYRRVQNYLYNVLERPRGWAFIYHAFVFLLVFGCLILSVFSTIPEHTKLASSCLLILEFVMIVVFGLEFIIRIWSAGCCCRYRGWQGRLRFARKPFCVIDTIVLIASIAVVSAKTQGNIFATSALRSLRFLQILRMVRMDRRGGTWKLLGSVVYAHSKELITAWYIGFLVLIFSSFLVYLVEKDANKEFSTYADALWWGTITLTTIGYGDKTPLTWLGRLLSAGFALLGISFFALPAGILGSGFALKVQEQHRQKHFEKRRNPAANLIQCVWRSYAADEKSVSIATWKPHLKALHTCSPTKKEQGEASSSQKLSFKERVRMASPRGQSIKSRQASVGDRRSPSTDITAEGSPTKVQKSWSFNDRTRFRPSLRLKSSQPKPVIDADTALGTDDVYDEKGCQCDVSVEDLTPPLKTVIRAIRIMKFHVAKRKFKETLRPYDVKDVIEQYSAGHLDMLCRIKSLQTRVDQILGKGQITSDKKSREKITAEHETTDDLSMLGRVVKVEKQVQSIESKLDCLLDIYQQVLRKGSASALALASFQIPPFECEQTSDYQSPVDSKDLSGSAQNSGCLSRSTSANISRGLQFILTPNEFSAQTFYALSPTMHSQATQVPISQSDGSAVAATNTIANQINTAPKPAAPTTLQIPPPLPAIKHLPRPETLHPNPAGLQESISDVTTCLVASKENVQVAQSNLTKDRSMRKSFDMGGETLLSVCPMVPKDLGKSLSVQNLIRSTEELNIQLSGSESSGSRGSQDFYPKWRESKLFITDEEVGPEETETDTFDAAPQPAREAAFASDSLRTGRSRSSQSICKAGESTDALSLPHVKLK
SMILES,Activity [1],Activity (CHO),Activity [2],IC50 (Cytochrome P450 3A4),half-life [3],IC50 (Cytochrome P450 2B6),Activity [4],half-life [5],AUC(0-t) at 24 h [6],half-life [7],selectivity ratio [8],Activity [9],Ratio EC50 [10],Tmax [11],IC50 shift (CYP3A4)
CCOC(=O)Nc1ccc(NCc2ccc(F)cc2)cc1N [EZOGABINE],3.04,2.46,-34.1 mV,–,–,–,–,–,–,–,–,–,–,–,–
C#CCN(Cc1ccc(F)cc1)c1cc(C)c(NC(=O)OC)c(C)c1,–,–,–,> 50 µM,23.7 min,141 µM,-9.03 mV,35.5 min,531 ng·h/mL,27.7 min,43.2,3.14,125,15 min,< 1.5
